The test system of data set [1] is MV4-11. Nature of the data set: Anti-tumor activity against luciferase-tagged human MV4-11 cells xenografted in NCG mouse assessed as reduction in number of CD45+/CD33+ cells at 150 mg/kg, po administered daily for 4 days measured after 48 hrs by flow cytometry. The class given is functional, organism-based. The conditions noted are these: time 4.0 day. In short, it runs like this: (§1)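 Female NCG mice, 5–6 weeks old, given 5×10^6 luciferase-tagged MV4;11 cells IV via tail vein. Randomized at log-phase disease (day 27). Dosed 150 mg/kg oral gavage daily for 4 days in MC/Tween 80 vehicle. Read-outs 48 h after the last dose, five mice per group, mean ± SEM: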
For orientation: A xenograft is tissue or cells of one species grown in another, often human tumour cells in immunodeficient mice.

Data set [2] in a line: Volume of distribution at steady state in C57BL/6 mouse at 1 mg/kg, iv. The class given is ADME, organism-based. Particulars: in vivo, read-out: Vdss. In short, it runs like this: (§2)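 Female C57BL/6 mice, single IV dose of 1 mg/kg given as a solution in 10% NMP, 10% Solutol HS15 and 80% saline. Parameters come from the plasma concentration–time profile.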
For another data set, the system named is MEG-01. Nature of the data set: Anti-proliferative activity against human MEG-01 cells harboring MLL wild-type protein assessed as cell growth inhibition measured after 4 days by Cell Titre Glo Luminescent Cell viability assay. The class given is functional, cell-based. The conditions noted are these: MEG-01, 96 h. A digest of the protocol:
(§3)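 Leukemia lines plated in triplicate in RPMI 1640 at 37 °C, 5% CO2. 9-point dose response from 10 μM top concentration with 1:3 serial dilutions, 0.1% DMSO final; DMSO vehicle control column. Cellular ATP read by CellTiter-Glo at day 0 and after 4 days. Averages from three independent experiments.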

Data set [3] in a line: Toxicity in SCID mouse xenografted with human MV4-11 cells assessed as signs of toxicity at 300 mg/kg, po qd administered daily for 15 days. The class given is organism-based. Particulars: in vivo, 360 h, time 15 day. A digest of the protocol: (§4)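 Female C.B-17 SCID mice, 5–6 weeks old, implanted subcutaneously in the right flank with 5×10^6 MV4;11 cells in 1:1 Matrigel. Randomized at about 200 mm3. Dosed 300 mg/kg by oral gavage once daily for 15 days in 0.5% MC (400 cP) + 0.2% Tween 80 at 10 mL/kg. Body weight measured daily; caliper volume (0.5×W×W×L) three times weekly.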

A short description of data set [4]: Clearance in C57BL/6 mouse at 1 mg/kg, iv. In kind it is ADME, organism-based. Particulars: in vivo. In short, it runs like this:
as §2

A short description of data set [5]: Toxicity in NCG mouse xenografted with luciferase-tagged MV4-11 cells assessed as change in body weight at 150 mg/kg, po administered daily for 4 days measured after 48 hrs. The class given is organism-based. The conditions noted are these: in vivo, 96 h, time 4 day. A digest of the protocol: as §1
Data set [6] in a line: Anti-proliferative activity against human OCI-AML-4 cells harboring MLL-ENL fusion protein assessed as cell growth inhibition measured after 4 days by Cell Titre Glo Luminescent Cell viability assay. In kind it is functional, cell-based. The conditions noted are these: OCI-AML-4, 96 h. A digest of the protocol: as §3
In data set [7] the target is T1, Menin (Homo sapiens) (UniProt O00255).
T1 sequence (whole entry): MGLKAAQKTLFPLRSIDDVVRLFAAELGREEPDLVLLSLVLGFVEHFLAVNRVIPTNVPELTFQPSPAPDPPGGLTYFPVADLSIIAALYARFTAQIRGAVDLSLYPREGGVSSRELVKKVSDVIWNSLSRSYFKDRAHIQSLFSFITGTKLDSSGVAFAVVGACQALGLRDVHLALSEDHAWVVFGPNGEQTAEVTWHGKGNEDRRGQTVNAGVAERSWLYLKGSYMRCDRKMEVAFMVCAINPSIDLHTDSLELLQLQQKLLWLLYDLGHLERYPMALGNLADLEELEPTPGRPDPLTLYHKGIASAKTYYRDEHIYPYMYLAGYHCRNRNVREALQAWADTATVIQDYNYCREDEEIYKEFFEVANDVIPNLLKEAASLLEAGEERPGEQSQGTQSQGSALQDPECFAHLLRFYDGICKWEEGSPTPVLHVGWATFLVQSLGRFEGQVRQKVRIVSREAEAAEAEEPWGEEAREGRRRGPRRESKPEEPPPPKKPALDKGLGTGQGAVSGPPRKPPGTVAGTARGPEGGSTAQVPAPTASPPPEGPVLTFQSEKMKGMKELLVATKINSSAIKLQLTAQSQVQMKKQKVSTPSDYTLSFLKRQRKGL
The experiment in a line: Binding affinity to recombinant human menin protein assessed as covalent complex formation incubated for 30 mins by LC/MS analysis. Also noted: concentration or dose not given beside the values.

Data set [8] is described as follows: Cmax in C57BL/6 mouse at 5 mg/kg, po. The class given is ADME, organism-based. Also noted: route oral, dose 5 mg/kg. Particulars: in vivo. In short, it runs like this: (§5)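 Female C57BL/6 mice, single oral dose of 5 mg/kg in 0.5% methyl cellulose + 0.2% Tween 80 (w/w). Bioavailability is calculated against the 1 mg/kg IV arm.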
The nature of data set [9]: Toxicity in SCID mouse xenografted with human MV4-11 cells assessed as change weight loss at 100 mg/kg, po administered daily for 26 days. In kind it is organism-based. Particulars: in vivo, 624 h, time 26 day. In short, it runs like this: (§6)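 Female C.B-17 SCID mice bearing subcutaneous MV4;11 flank tumors (5×10^6 cells with Matrigel 1:1), treated once tumors averaged about 100 mm3. Dosed 100 mg/kg daily by oral gavage for 26 days in 0.5% MC + 0.2% Tween 80 vehicle. Body weight measured daily.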

The test system of the next data set is SEM cells. Nature of the data set: Anti-proliferative activity against human SEM cells harboring MLL/AF4 fusion protein assessed as cell growth inhibition measured after 4 days by Cell Titre Glo Luminescent Cell viability assay. The class given is functional, cell-based. Particulars: 96 h. A digest of the protocol: as §3
Data set [10] can be described thus: Toxicity in SCID mouse xenografted with human MV4-11 cells assessed as signs of toxicity at 100 mg/kg, po administered daily for 26 days. In kind it is organism-based. Particulars: in vivo, 624 h, time 26 day. A digest of the protocol: as §6
The nature of data set [11]: Tmax in C57BL/6 mouse at 5 mg/kg, po. The class given is ADME, organism-based. Particulars: in vivo. A digest of the protocol: as §5
Data set [12] concerns MV4-11. The experiment in a line: Suppression of HOXA9 gene expression in human MV4-11 cells at 10 nM measured after 24 hrs by qRT-PCR analysis. In kind it is functional, cell-based. On the technique in general: Quantitative PCR measures a nucleic acid by following its amplification.
A short description of data set [13]: AUC (0 to infinity) in C57BL/6 mouse at 1 mg/kg, iv. Particulars: in vivo. The class given is ADME, organism-based. Further details: time infinity, route intravenous, dose 1 mg/kg. In short, it runs like this:
as §2

The next data set concerns KOPN-8. Nature of the data set: Anti-proliferative activity against human KOPN-8 cells harboring MLL/ENL fusion protein assessed as cell growth inhibition measured after 4 days by Cell Titre Glo Luminescent Cell viability assay. Particulars: KOPN-8, 96 h. In kind it is functional, cell-based. A digest of the protocol: as §3
The test system of data set [14] is MV4-11. Nature of the data set: Anti-tumor activity against human MV4-11 cells xenografted in SCID mouse assessed as tumor regrowth at 300 mg/kg, po qd administered daily for 15 days. The class given is functional, organism-based. The conditions noted are these: time 15.0 day. A digest of the protocol: as §4
The test system of another data set is K562. Nature of the data set: Anti-proliferative activity against human K562 cells harboring MLL wild-type protein assessed as cell growth inhibition measured after 4 days by Cell Titre Glo Luminescent Cell viability assay. The class given is functional, cell-based. The conditions noted are these: K562, 96 h. In short, it runs like this: as §3
The next data set relates to HL-60. The experiment in a line: Anti-proliferative activity against human HL-60 cells harboring MLL wild-type protein assessed as cell growth inhibition measured after 4 days by Cell Titre Glo Luminescent Cell viability assay. In kind it is functional, cell-based. Particulars: HL-60, 96 h. A digest of the protocol: as §3
Data set [15] can be described thus: Oral bioavailability in C57BL/6 mouse at 5 mg/kg. The conditions noted are these: in vivo. The class given is ADME, organism-based. In short, it runs like this: as §5
Data set [16] has as its target T1, Menin (Homo sapiens). The experiment in a line: Binding affinity to recombinant human menin protein assessed as covalent complex formation incubated for 10 mins by LC/MS analysis. Also noted: concentration or dose not given beside the values.
A short description of data set [17]: AUC (0 to infinity) in C57BL/6 mouse at 5 mg/kg, po. In kind it is ADME, organism-based. Further details: route oral, time infinity, dose 5 mg/kg. Particulars: in vivo. A digest of the protocol:
as §5

The target of data set [18] is T1, Menin (Homo sapiens). Nature of the data set: Binding affinity to recombinant human menin protein assessed as covalent complex formation measured after overnight incubation by LC/MS analysis. Also noted: concentration or dose not given beside the values.
Data set [19] is described as follows: Toxicity in SCID mouse xenografted with human MV4-11 cells assessed as change weight loss at 300 mg/kg, po qd administered daily for 15 days. The conditions noted are these: in vivo, 360 h, time 15 day. In kind it is organism-based. A digest of the protocol:
as §4

pIC50: −log10 of the molar value. Calls of active or inactive are those of the source. The calls are words filed in the database; no cut-off is given here.

Turning to `C=CC(=O)N1C[C@@H]2C[C@H]1CN2S(=O)(=O)c1ccc(N2CC(CN3CCC([C@@](CN4CCC4)(c4cccc(F)c4)[C@H]4CCC[C@@H]4NC(=O)OC)CC3)(OC)C2)cc1`, the outcome in the data set on MV4-11 [1] and in the data set with MV4-11 [14] was Active. The Vd in data set [2] amounted to 0.33 L/kg. In addition, the pIC50 with MEG-01 was less than 5.00; in [6] it was 8.52; in the data set with SEM cells, 7.29; with KOPN-8, 6.96; in the data set with K562, less than 5.00; with HL-60 it was less than 5.00. Further, the Activity entry in data set [3] was “Non-Toxic”; in data set [5], “Non-Toxic”; at Menin (Homo sapiens) [7] it was 59%; in data set [9], “Non-Toxic”; in [10] it was “Non-Toxic”; at Menin (Homo sapiens) [16], 27%. The results for the Activity (on Menin (Homo sapiens) [18]; in data set [19]) were 100% and “Non-Toxic”, respectively. Besides, in [4], the clearance was 0.945 mL/min/kg. In data set [8], this compound gave a Cmax of 4150 ng/mL. Further, the Tmax in data set [11] came to 2 h. Also, the inhibition entry in the data set with MV4-11 [12] is “Active”. The AUC(0-inf) in data set [13] was found to be 17600 ng·h/mL; in data set [17], 43600 ng·h/mL. The same compound gave a F in data set [15] of 49.4%.

As usually defined, the pIC50 is −log10 of the IC50, conventionally taken in molar units. One may read the clearance as the rate of elimination divided by the concentration. What is called Cmax is the highest concentration seen after dosing. As a reminder, the Tmax is the time from dosing to the highest level. In general, AUC(0-inf) refers to total exposure, with the tail of the curve extrapolated.

The values above are taken from ChEMBL document CHEMBL5038600, “Discovery of M-1121 as an Orally Active Covalent Inhibitor of Menin-MLL Interaction Capable of Achieving Complete and Long-Lasting Tumor Regression” (J Med Chem, 2021).
